The text below walks through data of ChEMBL document CHEMBL3351346, “Design, synthesis, structure-function relationship, bioconversion, and pharmacokinetic evaluation of ertapenem prodrugs” (J Med Chem, 2014).

Structures are written as SMILES.

Data set [1] in a line: Stability in rat plasma assessed as compound remaining at 50 uM at 37 degC after 60 mins by LC-MS/MS method. It is filed as ADME, cell-free. Conditions: read-out: Stability. Summed up: (§1)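 Prodrugs were incubated in rat or human plasma for 60 min. Disappearance of prodrug and concomitant appearance of ertapenem were followed by LC-MS/MS, and in selected cases monoesters from partial hydrolysis were also monitored. Ertapenem itself was incubated the same way as a control.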

The nature of data set [2]: Stability in human plasma assessed as compound remaining at 50 uM at 37 degC after 60 mins by LC-MS/MS method. The class given is ADME, cell-free. The following applies: read-out: Stability. Summed up: as §1
Data set [3] in a line: Stability in pH 2.0 simulated gastric fluid assessed as compound degradation to beta-lactam ring open products at 1 uM after 60 mins by LC-MS/MS method. The class given is ADME. The following applies: read-out: Drug degradation. Summed up:
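Incubation was in simulated gastric fluid (SGF, pH 2.0) for 60 min, with loss to the β-lactam ring-opened product measured by LC-MS/MS.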

The nature of data set [4]: Stability in pH 6.5 simulated gastrointestinal fluid assessed as compound remaining at 50 uM after 3 hrs by LC-MS/MS method. The class given is ADME. Conditions: read-out: Stability. In a few lines: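 Compounds at 50 μM were incubated in fasted-state simulated intestinal fluid (FaSSIF, pH 6.5) for over 3 h. Percent remaining was determined by LC-MS/MS.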
A short description of data set [5]: Stability in pH 7.4 phosphate buffer assessed as compound remaining at 50 uM after 3 hrs by LC-MS/MS method. Conditions: read-out: Stability. The class given is physicochemical.

Take `C[C@@H](O)[C@H]1C(=O)N2C(C(=O)OCOC(=O)C(C)(C)C)=C(S[C@@H]3CN[C@H](C(=O)Nc4cccc(C(=O)O)c4)C3)[C@H](C)[C@H]12`: the remaining at 1 h, 50 µM in data set [1] came to 0%; in data set [2], 45%. Also, the degraded at 1 h, 1 µM in data set [3] was above 25%. The remaining at 3 h, 50 µM in data set [4] and in data set [5] was above 95% throughout.

Consider `C[C@@H](O)[C@H]1C(=O)N2C(C(=O)O)=C(S[C@@H]3CN[C@H](C(=O)Nc4cccc(C(=O)OCOC(=O)C(C)(C)C)c4)C3)[C@H](C)[C@H]12`, for which the remaining at 1 h, 50 µM amounted to 0% in data set [1] and 53% in data set [2]. Further, the degraded at 1 h, 1 µM in data set [3] was above 25%. Moreover, the remaining at 3 h, 50 µM in data set [4] and in data set [5] was above 95% throughout.

As for `CCC(CC)C(=O)OCOC(=O)C1=C(S[C@@H]2CN[C@H](C(=O)Nc3cccc(C(=O)OCOC(=O)C(CC)CC)c3)C2)[C@H](C)[C@@H]2[C@@H]([C@@H](C)O)C(=O)N12`, the values for the remaining at 1 h, 50 µM in data set [1] and in data set [2] were 3% and 83%, respectively. The degraded at 1 h, 1 µM in data set [3] is above 25%. In addition, the remaining at 3 h, 50 µM in data set [4] and in data set [5] was above 95% each time.

With `CCC(CC)C(=O)OCOC(=O)C1=C(S[C@@H]2CN[C@H](C(=O)Nc3cccc(C(=O)O)c3)C2)[C@H](C)[C@@H]2[C@@H]([C@@H](C)O)C(=O)N12`, the remaining at 1 h, 50 µM in data set [1] was determined as 0%; in data set [2], 82%. In data set [3], the degraded at 1 h, 1 µM is above 25%. Also, the remaining at 3 h, 50 µM in data set [4] and in data set [5] was above 95% in each case.

On to `CC(C)C(=O)OCOC(=O)c1cccc(NC(=O)[C@@H]2C[C@H](SC3=C(C(=O)O)N4C(=O)[C@H]([C@@H](C)O)[C@H]4[C@H]3C)CN2)c1`, for which the remaining at 1 h, 50 µM in data set [1] stood at 0%; in data set [2], 26%. The degraded at 1 h, 1 µM in data set [3] is above 25%. Further, the remaining at 3 h, 50 µM in data set [4] and in data set [5] was above 95% in each case.

Consider `C[C@@H](O)[C@H]1C(=O)N2C(C(=O)OCOC(=O)C3CCCCC3)=C(S[C@@H]3CN[C@H](C(=O)Nc4cccc(C(=O)OCOC(=O)C5CCCCC5)c4)C3)[C@H](C)[C@H]12`, for which the results for the remaining at 1 h, 50 µM in data set [1] and in data set [2] were 10% and 60%, respectively. Also, the degraded at 1 h, 1 µM in data set [3] was above 25%. Also, the remaining at 3 h, 50 µM in data set [4] and in data set [5] was above 95% each time.

For the compound `C[C@@H](O)[C@H]1C(=O)N2C(C(=O)OCOC(=O)C3CCCCC3)=C(S[C@@H]3CN[C@H](C(=O)Nc4cccc(C(=O)O)c4)C3)[C@H](C)[C@H]12`, the remaining at 1 h, 50 µM in data set [1] was 0%; in data set [2], 20%. Further, the degraded at 1 h, 1 µM in data set [3] is above 25%. The remaining at 3 h, 50 µM in data set [4] and in data set [5] was above 95% each time.

Turning to `CC(=O)OCOC(=O)C1=C(S[C@@H]2CN[C@H](C(=O)Nc3cccc(C(=O)OCOC(C)=O)c3)C2)[C@H](C)[C@@H]2[C@@H]([C@@H](C)O)C(=O)N12`, the remaining at 1 h, 50 µM in data set [1] and in data set [2] was 0% throughout. In data set [3], the degraded at 1 h, 1 µM is above 25%. In addition, the remaining at 3 h, 50 µM in data set [4] and in data set [5] was above 95% throughout.

As for `CC(OC(=O)C1=C(S[C@@H]2CN[C@H](C(=O)Nc3cccc(C(=O)OC(C)OC(=O)C(C)(C)C)c3)C2)[C@H](C)[C@@H]2[C@@H]([C@@H](C)O)C(=O)N12)OC(=O)C(C)(C)C` (stereo not given in full), the figures for the remaining at 1 h, 50 µM in data set [1] and in data set [2] were 2% and 46%, respectively. In addition, the degraded at 1 h, 1 µM in data set [3] was above 25%. Also, the remaining at 3 h, 50 µM in data set [4] and in data set [5] was above 95% in each case.

On to `C[C@@H](O)[C@H]1C(=O)N2C(C(=O)OCOC(=O)OC(C)(C)C)=C(S[C@@H]3CN[C@H](C(=O)Nc4cccc(C(=O)OCOC(=O)OC(C)(C)C)c4)C3)[C@H](C)[C@H]12`, for which the remaining at 1 h, 50 µM in data set [1] turned out to be 8%; in data set [2], 67%. The degraded at 1 h, 1 µM in data set [3] is above 25%. Further, the remaining at 3 h, 50 µM in data set [4] and in data set [5] was above 95% throughout.

On to `C[C@@H](O)[C@H]1C(=O)N2C(C(=O)OCOC(=O)OC(C)(C)C)=C(S[C@@H]3CN[C@H](C(=O)Nc4cccc(C(=O)O)c4)C3)[C@H](C)[C@H]12`, for which the remaining at 1 h, 50 µM in data set [1] was determined as 0%; in data set [2], 40%. For the same compound, the degraded at 1 h, 1 µM in data set [3] was above 25%. Besides, the remaining at 3 h, 50 µM in data set [4] and in data set [5] was above 95% throughout.

As for `CC(C)OC(=O)OCOC(=O)C1=C(S[C@@H]2CN[C@H](C(=O)Nc3cccc(C(=O)OCOC(=O)OC(C)C)c3)C2)[C@H](C)[C@@H]2[C@@H]([C@@H](C)O)C(=O)N12`, the remaining at 1 h, 50 µM came to 3% in data set [1] and 28% in data set [2]. Besides, in data set [3], the degraded at 1 h, 1 µM was above 25%. For the same compound, the remaining at 3 h, 50 µM in data set [4] and in data set [5] was above 95% each time.

For the compound `CC(C)OC(=O)OCOC(=O)C1=C(S[C@@H]2CN[C@H](C(=O)Nc3cccc(C(=O)O)c3)C2)[C@H](C)[C@@H]2[C@@H]([C@@H](C)O)C(=O)N12`, the remaining at 1 h, 50 µM in data set [1] worked out at 0%; in data set [2], 62%. Besides, the degraded at 1 h, 1 µM in data set [3] is above 25%. For the same compound, the remaining at 3 h, 50 µM in data set [4] and in data set [5] was above 95% in each case.

As to `C[C@@H](O)[C@H]1C(=O)N2C(C(=O)OCOC(=O)OC3CCCCC3)=C(S[C@@H]3CN[C@H](C(=O)Nc4cccc(C(=O)OCOC(=O)OC5CCCCC5)c4)C3)[C@H](C)[C@H]12`, the remaining at 1 h, 50 µM in data set [1] is 10%; in data set [2], 96%. Also, the degraded at 1 h, 1 µM in data set [3] is above 25%. Moreover, the remaining at 3 h, 50 µM in data set [4] and in data set [5] was above 95% in each case.

On to `C[C@@H](O)[C@H]1C(=O)N2C(C(=O)OCOC(=O)OC3CCCCC3)=C(S[C@@H]3CN[C@H](C(=O)Nc4cccc(C(=O)O)c4)C3)[C@H](C)[C@H]12`, for which the remaining at 1 h, 50 µM was determined as 0% in data set [1] and 46% in data set [2]. The degraded at 1 h, 1 µM in data set [3] is above 25%. Also, the remaining at 3 h, 50 µM in data set [4] and in data set [5] was above 95% throughout.

Consider `CCOC(=O)OCOC(=O)C1=C(S[C@@H]2CN[C@H](C(=O)Nc3cccc(C(=O)OCOC(=O)OCC)c3)C2)[C@H](C)[C@@H]2[C@@H]([C@@H](C)O)C(=O)N12`, for which the values for the remaining at 1 h, 50 µM in data set [1] and in data set [2] were 0% and 1%, respectively. The degraded at 1 h, 1 µM in data set [3] is above 25%. In addition, the remaining at 3 h, 50 µM in data set [4] and in data set [5] was above 95% in each case.

`CCOC(=O)OCOC(=O)C1=C(S[C@@H]2CN[C@H](C(=O)Nc3cccc(C(=O)O)c3)C2)[C@H](C)[C@@H]2[C@@H]([C@@H](C)O)C(=O)N12`: the remaining at 1 h, 50 µM in data set [1] came out at 0%; in data set [2], 10%. For the same compound, in data set [3], the degraded at 1 h, 1 µM was above 25%. Further, the remaining at 3 h, 50 µM in data set [4] and in data set [5] was above 95% each time.

Regarding `COC(=O)OCOC(=O)C1=C(S[C@@H]2CN[C@H](C(=O)Nc3cccc(C(=O)OCOC(=O)OC)c3)C2)[C@H](C)[C@@H]2[C@@H]([C@@H](C)O)C(=O)N12`, the remaining at 1 h, 50 µM in data set [1] and in data set [2] was 0% throughout. Also, the degraded at 1 h, 1 µM in data set [3] is above 25%. The remaining at 3 h, 50 µM in data set [4] and in data set [5] was above 95% in each case.

Take `COC(=O)OCOC(=O)C1=C(S[C@@H]2CN[C@H](C(=O)Nc3cccc(C(=O)O)c3)C2)[C@H](C)[C@@H]2[C@@H]([C@@H](C)O)C(=O)N12`: the remaining at 1 h, 50 µM in data set [1] is 0%; in data set [2], 33%. Further, the degraded at 1 h, 1 µM in data set [3] was above 25%. The remaining at 3 h, 50 µM in data set [4] and in data set [5] was above 95% each time.

For `Cc1oc(=O)oc1COC(=O)c1cccc(NC(=O)[C@@H]2C[C@H](SC3=C(C(=O)O)N4C(=O)[C@H]([C@@H](C)O)[C@H]4[C@H]3C)CN2)c1`, the figures for the remaining at 1 h, 50 µM in data set [1] and in data set [2] were 0% and 12%, respectively. Moreover, the degraded at 1 h, 1 µM in data set [3] was above 25%. Moreover, the remaining at 3 h, 50 µM in data set [4] and in data set [5] was above 95% throughout.

Consider `CCOC(=O)C1=C(S[C@@H]2CN[C@H](C(=O)Nc3cccc(C(=O)O)c3)C2)[C@H](C)[C@@H]2[C@@H]([C@@H](C)O)C(=O)N12`, for which the degraded at 1 h, 1 µM in data set [3] is above 25%. The remaining at 3 h, 50 µM in data set [4] and in data set [5] was above 95% each time.

For `CCOC(=O)c1cccc(NC(=O)[C@@H]2C[C@H](SC3=C(C(=O)O)N4C(=O)[C@H]([C@@H](C)O)[C@H]4[C@H]3C)CN2)c1`, the degraded at 1 h, 1 µM in data set [3] was above 25%. In addition, the remaining at 3 h, 50 µM in data set [4] and in data set [5] was above 95% each time.

As to `CC(C)OC(=O)C1=C(S[C@@H]2CN[C@H](C(=O)Nc3cccc(C(=O)O)c3)C2)[C@H](C)[C@@H]2[C@@H]([C@@H](C)O)C(=O)N12`, the degraded at 1 h, 1 µM in data set [3] was above 25%. Moreover, the remaining at 3 h, 50 µM in data set [4] and in data set [5] was above 95% throughout.

Regarding `CC(C)OC(=O)c1cccc(NC(=O)[C@@H]2C[C@H](SC3=C(C(=O)O)N4C(=O)[C@H]([C@@H](C)O)[C@H]4[C@H]3C)CN2)c1`, the degraded at 1 h, 1 µM in data set [3] was above 25%. Moreover, the remaining at 3 h, 50 µM in data set [4] and in data set [5] was above 95% throughout.

As for `C[C@@H](O)[C@H]1C(=O)N2C(C(=O)O)=C(S[C@@H]3CN[C@H](C(=O)Nc4cccc(C(=O)OCC(F)(F)F)c4)C3)[C@H](C)[C@H]12`, the degraded at 1 h, 1 µM in data set [3] is above 25%. Also, the remaining at 3 h, 50 µM in data set [4] and in data set [5] was above 95% throughout.
